Test results as given in ChEMBL document CHEMBL5380783, “N-Substituted l-Iminosugars for the Treatment of Sanfilippo Type B Syndrome” (J Med Chem, 2023).
Activity calls are given as the source filed them. No cut-off for these calls is given here.

What was measured:
Fibroblast [1] = assay: Inhibition of heparan sulfate accumulation on cell membrane in Sanfilippo-B patient derived human fibroblast cells at 20 uM incubated for 48 hrs by indirect immunofluorescence staining analysis; type: functional, cell-based
Procedure, shortened: (§1)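 HDFa, MPS IIIA, MPS IIIB and MPS I patient fibroblasts in DMEM, 10% FBS, grown 48 h on coverslips with 20 μM compound. Double immunostained for HS (10E4) and Lamp1 with DAPI, confocal imaging. Mean fluorescence intensity expressed relative to untreated cells (d-enantiomers: percent positive cells), 50 random cells from three experiments.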

Fibroblast [2] = assay: Inhibition of lysosomal defects in Sanfilippo-A patient derived human fibroblast cells assessed as reduction in accumulation of enlarged LAMP1-positive lysosomal structures within the cytoplasm at 20 uM incubated for 48 hrs by LAMP1 staining based indirect immunofluorescence assay; type: functional, cell-based; procedure, shortened: as §1
HeLa [3] = assay: Upregulation of NAGLU protein expression in human HeLa cells at 20 uM incubated for 24 hrs by western blot analysis; type: functional, cell-based
Fibroblast [4] = assay: Upregulation of NAGLU protein expression in Sanfilippo-B patient derived human fibroblast cells at 20 uM incubated for 24 hrs by western blot analysis; type: functional, cell-based
Procedure, shortened: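 Sanfilippo B patient fibroblasts in DMEM, 10% FBS, treated 24 h with 20 μM compound. Lysates (50 μg per lane) blotted with anti-NAGLU antibody and HRP secondary with ECL detection; blots re-probed for β-actin as loading control.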

IB3-1 [5] = assay: Antiproliferative activity against human IB3-1 cells upto 100 uM; type: toxicity, cell-based; conditions: ib3-1, 100 µM
HeLa [6] = assay: Downregulation of SDC2 protein expression in human HeLa cells at 20 uM incubated for 24 hrs by western blot analysis; type: functional, cell-based
SK-N-BE(2) [7] = assay: Inhibition of heparan sulfate accumulation on cell membrane in NAGLU-silenced human SK-NBE cells clone at 20 uM incubated for 48 hrs by indirect immunofluorescence staining analysis; type: functional, cell-based
Procedure, shortened: (§2)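 Control and NAGLU-silenced SK-NBE clones grown on coverslips with 20 μM compound for 48 h. Fixed in 3.7% formaldehyde, permeabilized with saponin/BSA buffer, stained with anti-Lamp1 or anti-HS 10E4 for 1 h, then Alexa secondaries. Confocal imaging with 63× objective. Scored as percent cells with enlarged Lamp1 structures or membrane HS, plus mean fluorescence intensity, over 50 random cells from three experiments.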

[8] = system: Alpha-N-acetylglucosaminidase (Homo sapiens), P54802 [UNDEFINED MUTATION]; assay: Nonactive chaperone activity against mutated NAGLU in Sanfilippo-B patient derived human fibroblast cells assessed as co-localization of NAGLU with lysosomes by measuring NAGLU/Lamp1-positive structures at 20 uM incubated for 48 hrs by indirect immunofluorescence staining based analysis; type: cell-based
Sequence of Alpha-N-acetylglucosaminidase (Homo sapiens), P54802 [UNDEFINED MUTATION] (P54802 whole entry, looked up, stated change not applied): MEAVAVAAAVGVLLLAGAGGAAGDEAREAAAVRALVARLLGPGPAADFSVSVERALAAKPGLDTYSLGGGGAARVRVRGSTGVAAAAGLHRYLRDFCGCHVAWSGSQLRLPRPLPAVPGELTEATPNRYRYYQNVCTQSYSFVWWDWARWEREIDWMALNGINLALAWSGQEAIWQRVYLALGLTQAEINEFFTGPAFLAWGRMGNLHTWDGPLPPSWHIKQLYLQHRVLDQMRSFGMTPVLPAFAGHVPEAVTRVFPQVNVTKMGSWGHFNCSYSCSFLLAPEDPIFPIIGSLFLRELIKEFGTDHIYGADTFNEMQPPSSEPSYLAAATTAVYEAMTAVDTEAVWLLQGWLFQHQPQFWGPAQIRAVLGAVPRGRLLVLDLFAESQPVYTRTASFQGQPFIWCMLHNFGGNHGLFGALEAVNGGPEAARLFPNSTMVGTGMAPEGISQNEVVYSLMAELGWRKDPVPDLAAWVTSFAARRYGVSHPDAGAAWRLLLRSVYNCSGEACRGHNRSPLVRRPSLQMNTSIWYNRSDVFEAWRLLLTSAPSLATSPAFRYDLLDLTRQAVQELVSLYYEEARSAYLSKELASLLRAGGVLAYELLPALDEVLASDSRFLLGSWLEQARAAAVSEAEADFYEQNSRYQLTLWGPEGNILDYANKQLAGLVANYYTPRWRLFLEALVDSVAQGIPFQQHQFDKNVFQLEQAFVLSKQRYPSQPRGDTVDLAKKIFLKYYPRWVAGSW
Procedure, shortened: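 HDFa and MPS IIIB fibroblasts, with or without (mock) 20 μM compound, for 48 h on coverslips. Co-stained for NAGLU and Lamp1 with DAPI, confocal imaging. NAGLU–lysosome co-localization quantified as mean fluorescence relative to untreated cells, 50 random cells from three experiments.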

Fibroblast [9] = assay: Inhibition of lysosomal defects in Sanfilippo-B patient derived human fibroblast cells assessed as dispersion of lysosomes all over the cytoplasm at 20 uM incubated for 48 hrs by LAMP1 staining based indirect immunofluorescence assay; type: functional, cell-based; procedure, shortened: as §1
HeLa [10] = assay: Cytotoxicity against human HeLa cells assessed as reduction in cell viability at 20 uM incubated for 48 hrs by trypan blue exclusion method; type: functional, cell-based
Procedure, shortened: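 HeLa cells seeded at 100,000 per well and grown overnight in complete RPMI. Exposed to 20 μM compound in the same medium for 48 h at 37 °C; untreated mock as control. Cells trypsinized, live cells counted by trypan blue exclusion on an automated counter. Means of three independent experiments, each in triplicate, with s.e.m.; Student's t-test, p < 0.05.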

IB3-1 [11] = assay: Cytotoxicity against human IB3-1 cells assessed as induction of apoptosis upto 100 uM; type: toxicity, cell-based; conditions: ib3-1, 100 µM
SK-N-BE(2) [12] = assay: Inhibition of lysosomal defects in NAGLU-silenced human SK-NBE cell clones assessed as reduction in more concentrated lysosomal distribution in the perinuclear region of the cytoplasm at 20 uM incubated for 48 hrs by LAMP1 staining based indirect immunofluorescence assay; type: functional; procedure, shortened: as §2
HeLa [13] = assay: Downregulation of EXT1 protein expression in human HeLa cells at 20 uM incubated for 24 hrs by western blot analysis; type: functional, cell-based
Fibroblast [14] = assay: Inhibition of lysosomal defects in Sanfilippo-B patient derived human fibroblast cells assessed as reduction in more concentrated lysosomal distribution in the perinuclear region of the cytoplasm at 20 uM incubated for 48 hrs by LAMP1 staining based indirect immunofluorescence assay; type: functional, cell-based; procedure, shortened: as §1
Fibroblast [15] = assay: Inhibition of heparan sulfate accumulation on cell membrane in MPS-1 patient derived human fibroblast cells at 40 uM incubated for 48 hrs by indirect immunofluorescence staining analysis; type: functional, cell-based
Procedure, shortened: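 MPS I patient fibroblasts grown on coverslips with 40 μM compound for 48 h. Immunostained for HS (10E4) and Lamp1 with DAPI, imaged by confocal microscopy. Mean fluorescence intensity expressed relative to untreated cells, 50 random cells from three independent experiments.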

[16] = Cytotoxicity against human CuFi cells assessed as induction of apoptosis upto 100 uM; type: toxicity, cell-based
Fibroblast [17] = assay: Inhibition of heparan sulfate accumulation on cell membrane in Sanfilippo-A patient derived human fibroblast cells at 20 uM incubated for 48 hrs by indirect immunofluorescence staining analysis; type: functional, cell-based; procedure, shortened: as §1
Fibroblast [18] = assay: Inhibition of lysosomal defects in MPS-1 patient derived human fibroblast cells assessed as reduction in accumulation of enlarged LAMP1-positive lysosomal structures within the cytoplasm at 20 uM incubated for 48 hrs by LAMP1 staining based indirect immunofluorescence assay; type: functional, cell-based; procedure, shortened: as §1
Fibroblast [19] = assay: Inhibition of heparan sulfate accumulation on cell membrane in MPS-1 patient derived human fibroblast cells at 20 uM incubated for 48 hrs by indirect immunofluorescence staining analysis; type: functional, cell-based; procedure, shortened: as §1
[20] = system: Alpha-N-acetylglucosaminidase (Homo sapiens), P54802 [UNDEFINED MUTATION]; assay: Stabilization of mutated NAGLU in Sanfilippo-B patient derived human fibroblast cells assessed as increase in NAGLU activity using 4-methylumbelliferyl-N-acetyl-alpha-D-glucosaminide as substrate at 20 uM cells pretreated for 2 hrs with substrate followed by compound addition by fluorescence based analysis relative to control; type: cell-based
Procedure, shortened: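 Pellets of 5 × 10^5 MPS IIIB or HDFa fibroblasts lysed by 10 freeze–thaw cycles and clarified at 4 °C; protein by Lowry. Lysate incubated 2 h with 2 mM 4-methylumbelliferyl-N-acetyl-α-D-glucosaminide stock in 0.2 M Na-acetate pH 4.5, compound added at 20 μM. Activity normalized to protein, expressed as nmol substrate hydrolysed per h per mg.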

For `Cl.OC[C@@H]1NC[C@@H](O)[C@H](O)[C@H]1O`, the inhibition (Fibroblast [1]) was “Active”, the inhibition (Fibroblast [2]) was “Active” and the Activity (HeLa [3]) was “Active”. For the same compound, the Activity (Fibroblast [4]) was “Active”, the Activity (IB3-1 [5]) was “Non-Toxic” and the inhibition (HeLa [6]) was “inactive”. For the same compound, the inhibition (SK-N-BE(2) [7]) was “Active”, the Activity [8] was “Active” and the inhibition (Fibroblast [9]) was “Active”. The Activity (HeLa [10]) was “Active”, the Activity (IB3-1 [11]) was “Non-Toxic” and the inhibition (SK-N-BE(2) [12]) was “Active”. The inhibition (HeLa [13]) was “Active”, the inhibition (Fibroblast [14]) was “Active” and the inhibition (Fibroblast [15]) was “Active”. For the same compound, the Activity [16] was “Non-Toxic”, the inhibition (Fibroblast [17]) was “Active” and the inhibition (Fibroblast [18]) was “inactive”. For the same compound, the inhibition (Fibroblast [19]) was “inactive”.

In the case of `Cl.OC[C@H]1[C@H](O)[C@@H](O)[C@H](O)CN1CCCCCOCC12CC3CC(CC(C3)C1)C2`, the inhibition (Fibroblast [1]) is reported as “Active”, the inhibition (Fibroblast [2]) is reported as “Active” and the Activity (HeLa [3]) is reported as “Active”. For the same compound, the Activity (Fibroblast [4]) was “Active”, the Activity (IB3-1 [5]) was “Non-Toxic” and the inhibition (HeLa [6]) was “inactive”. For the same compound, the inhibition (SK-N-BE(2) [7]) was “Active”, the Activity [8] was “Active” and the inhibition (Fibroblast [9]) was “Active”. For the same compound, the Activity (HeLa [10]) was “Active”, the Activity (IB3-1 [11]) was “Non-Toxic” and the inhibition (SK-N-BE(2) [12]) was “Active”. For the same compound, the inhibition (HeLa [13]) was “inactive”, the inhibition (Fibroblast [14]) was “Active” and the inhibition (Fibroblast [15]) was “Active”. For the same compound, the Activity [16] was “Non-Toxic”, the inhibition (Fibroblast [17]) was “Active” and the inhibition (Fibroblast [18]) was “inactive”. The inhibition (Fibroblast [19]) was “inactive”.

In the case of `CCCCN1C[C@@H](O)[C@H](O)[C@@H](O)[C@@H]1CO.Cl`, the inhibition (Fibroblast [1]) is reported as “Active”, the inhibition (Fibroblast [2]) is reported as “Active” and the Activity (HeLa [3]) is reported as “Active”. For the same compound, the Activity (Fibroblast [4]) was “Active”, the Activity (IB3-1 [5]) was “Non-Toxic” and the fold change (FC) [20] was 20. For the same compound, the inhibition (HeLa [6]) was “inactive”, the inhibition (SK-N-BE(2) [7]) was “Active” and the Activity [8] was “Active”. The inhibition (Fibroblast [9]) was “Active”, the Activity (HeLa [10]) was “Active” and the Activity (IB3-1 [11]) was “Non-Toxic”. For the same compound, the inhibition (SK-N-BE(2) [12]) was “Active”, the inhibition (HeLa [13]) was “Active” and the inhibition (Fibroblast [14]) was “Active”. The inhibition (Fibroblast [15]) was “Active”, the Activity [16] was “Non-Toxic” and the inhibition (Fibroblast [17]) was “Active”. The inhibition (Fibroblast [18]) was “inactive” and the inhibition (Fibroblast [19]) was “inactive”.

With `COCCCCCCCCCN1C[C@@H](O)[C@H](O)[C@@H](O)[C@@H]1CO.Cl` the inhibition (Fibroblast [1]) was “Active”, the inhibition (Fibroblast [2]) was “Active” and the Activity (HeLa [3]) was “Active”. For the same compound, the Activity (Fibroblast [4]) was “Active”, the Activity (IB3-1 [5]) was “Non-Toxic” and the inhibition (HeLa [6]) was “inactive”. For the same compound, the inhibition (SK-N-BE(2) [7]) was “Active”, the Activity [8] was “Active” and the inhibition (Fibroblast [9]) was “Active”. For the same compound, the Activity (HeLa [10]) was “Active”, the Activity (IB3-1 [11]) was “Non-Toxic” and the inhibition (SK-N-BE(2) [12]) was “Active”. For the same compound, the inhibition (HeLa [13]) was “inactive”, the inhibition (Fibroblast [14]) was “Active” and the inhibition (Fibroblast [15]) was “Active”. The Activity [16] was “Non-Toxic”, the inhibition (Fibroblast [17]) was “Active” and the inhibition (Fibroblast [18]) was “inactive”. The inhibition (Fibroblast [19]) was “inactive”.
